In ChEMBL document CHEMBL3271978, “Synthesis and some pharmacological properties of [4-homoserine]oxytocin” (J Med Chem, 1977) one finds Activity and Ratio data, which are given here for 5 compounds.

Data set [1] is described as follows: Oxytocic potency in rat uterus. The format is functional. The essentials:
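Isolated rat uterus suspended in bath solution without Mg2+; oxytocic activity assayed against USP posterior pituitary reference standard.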

Data set [2] deals with Rattus norvegicus. The experiment in a line: Oxytocic activity in iv dosed lactating rat anesthetized with pentobarbital assessed as milk ejection. The format is functional. In a few lines:
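Lactating rats anesthetized with pentobarbital received peptide by intravenous injection; milk-ejection response measured relative to USP posterior pituitary reference standard.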

Data set [3] can be described thus: Ratio of oxytocic potency in rat uterus to antidiuretic activity in iv dosed hydrated rat anesthetized with ethanol.
For data set [4], the species on record is Rattus norvegicus. The experiment in a line: Vasopressor activity in phenoxybenzamine-treated rat under urethane anesthesia. The format is ADME, organism-based. The following applies: in vivo. The essentials: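 Rats pretreated with phenoxybenzamine, under urethane anesthesia; pressor response assayed against USP posterior pituitary reference standard.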

The nature of data set [5]: Oxytocic potency in rat uterus in presence of 0.5 mM Mg2+. The format is functional. The essentials: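 Isolated rat uterus suspended in solution containing 0.5 mM Mg2+; oxytocic activity assayed against USP posterior pituitary reference standard.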
The nature of data set [6]: Ratio of oxytocic potency in rat uterus to vasopressor activity in phenoxybenzamine-treated rat under urethane anesthesia.
For data set [7], the system named is Rattus norvegicus. In words: Antidiuretic activity in iv dosed hydrated rat anesthetized with ethanol. It counts as ADME, organism-based, Urine. Conditions: in vivo.

Positions of bridges follow the written chain, without caps; N, C: chain ends. Non-standard residues stand in square brackets, D forms with d. Residues, ends and D or L forms follow the SMILES beside them. hSer = N[C@@H](CCO)C(=O)O Some results are limits rather than exact numbers.

For `CC[C@H](C)[C@@H]1NC(=O)[C@H](Cc2ccc(O)cc2)NC(=O)[C@@H](N)CSSC[C@@H](C(=O)N2CCC[C@H]2C(=O)N[C@@H](CC(C)C)C(=O)NCC(N)=O)NC(=O)[C@H](CC(N)=O)NC(=O)[C@H](CC(N)=O)NC1=O` (H-CYINNCPLG-NH2; disulfide 1-6), the Activity is 108 U/mg in data set [1]; 300 U/mg in data set [2]; 0.12 U/mg in data set [4]; 490 U/mg in data set [5]; 0.044 U/mg in data set [7]. Further, the Ratio in data set [3] is given as 929; in data set [6], 823.
Take `CC[C@H](C)[C@@H]1NC(=O)[C@H](Cc2ccc(O)cc2)NC(=O)[C@@H](N)CSSC[C@@H](C(=O)N2CCC[C@H]2C(=O)N[C@@H](CC(C)C)C(=O)NCC(N)=O)NC(=O)[C@H](CC(N)=O)NC(=O)[C@H](CO)NC1=O` (H-CYISNCPLG-NH2; disulfide 1-6): the Activity came out at 148 U/mg in data set [1]; 255 U/mg in data set [2]; 0.028 U/mg in data set [4]; 331 U/mg in data set [5]; 0.06 U/mg in data set [7]. The Ratio in data set [3] is 80; in data set [6] it was >1950.
For the compound `CC[C@H](C)[C@@H]1NC(=O)[C@H](Cc2ccc(O)cc2)NC(=O)[C@@H](N)CSSC[C@@H](C(=O)N2CCC[C@H]2C(=O)N[C@@H](CC(C)C)C(=O)NCC(N)=O)NC(=O)[C@H](CC(N)=O)NC(=O)[C@H]([C@@H](C)O)NC1=O` (H-CYITNCPLG-NH2; disulfide 1-6), the Activity in data set [1] was determined as 923 U/mg; in data set [2], 543 U/mg; in data set [4] it was 0.43 U/mg; in data set [5], 719 U/mg; in data set [7], 1.8 U/mg. In addition, the Ratio in data set [3] worked out at 510; in data set [6] it was 2150.
Take `CC[C@H](C)[C@@H]1NC(=O)[C@H](Cc2ccc(O)cc2)NC(=O)[C@@H](N)CSSC[C@@H](C(=O)N2CCC[C@H]2C(=O)N[C@@H](CC(C)C)C(=O)NCC(N)=O)NC(=O)[C@H](CC(N)=O)NC(=O)[C@H](CCO)NC1=O` (H-CYI[hSer]NCPLG-NH2; disulfide 1-6): the Activity in data set [1] amounted to 125 U/mg; in data set [2] it was 357 U/mg; in data set [4], 0.021 U/mg; in data set [5], 380 U/mg; in data set [7] it was 0.24 U/mg. Moreover, the Ratio in data set [3] stood at 520; in data set [6], 5950.
Turning to `CC[C@H](C)[C@@H]1NC(=O)[C@H](Cc2ccc(O)cc2)NC(=O)[C@@H](N)CSSC[C@@H](C(=O)N2CCC[C@H]2C(=O)N[C@@H](CC(C)C)C(=O)NCC(N)=O)NC(=O)[C@H](CC(N)=O)NC(=O)[C@H](CCC(N)=O)NC1=O` [OXYTOCIN], the Activity was 520 U/mg in data set [1], 474 U/mg in data set [2], 486 U/mg in data set [5] and 4 U/mg in data set [7].
